3 molecules from ChEMBL document CHEMBL4196108, “5-Aroylindoles Act as Selective Histone Deacetylase 6 Inhibitors Ameliorating Alzheimer's Disease Phenotypes” (J Med Chem, 2018) can be followed below.

The species named for experiment [1] is Homo sapiens. Kind of experiment: Selectivity index, ratio of IC50 for human HDAC10 to IC50 for human HDAC6.
For experiment [2], the target named is T1, Protein deacetylase HDAC6 (Mus musculus) (UniProt Q9Z2V5).
T1 sequence (whole entry): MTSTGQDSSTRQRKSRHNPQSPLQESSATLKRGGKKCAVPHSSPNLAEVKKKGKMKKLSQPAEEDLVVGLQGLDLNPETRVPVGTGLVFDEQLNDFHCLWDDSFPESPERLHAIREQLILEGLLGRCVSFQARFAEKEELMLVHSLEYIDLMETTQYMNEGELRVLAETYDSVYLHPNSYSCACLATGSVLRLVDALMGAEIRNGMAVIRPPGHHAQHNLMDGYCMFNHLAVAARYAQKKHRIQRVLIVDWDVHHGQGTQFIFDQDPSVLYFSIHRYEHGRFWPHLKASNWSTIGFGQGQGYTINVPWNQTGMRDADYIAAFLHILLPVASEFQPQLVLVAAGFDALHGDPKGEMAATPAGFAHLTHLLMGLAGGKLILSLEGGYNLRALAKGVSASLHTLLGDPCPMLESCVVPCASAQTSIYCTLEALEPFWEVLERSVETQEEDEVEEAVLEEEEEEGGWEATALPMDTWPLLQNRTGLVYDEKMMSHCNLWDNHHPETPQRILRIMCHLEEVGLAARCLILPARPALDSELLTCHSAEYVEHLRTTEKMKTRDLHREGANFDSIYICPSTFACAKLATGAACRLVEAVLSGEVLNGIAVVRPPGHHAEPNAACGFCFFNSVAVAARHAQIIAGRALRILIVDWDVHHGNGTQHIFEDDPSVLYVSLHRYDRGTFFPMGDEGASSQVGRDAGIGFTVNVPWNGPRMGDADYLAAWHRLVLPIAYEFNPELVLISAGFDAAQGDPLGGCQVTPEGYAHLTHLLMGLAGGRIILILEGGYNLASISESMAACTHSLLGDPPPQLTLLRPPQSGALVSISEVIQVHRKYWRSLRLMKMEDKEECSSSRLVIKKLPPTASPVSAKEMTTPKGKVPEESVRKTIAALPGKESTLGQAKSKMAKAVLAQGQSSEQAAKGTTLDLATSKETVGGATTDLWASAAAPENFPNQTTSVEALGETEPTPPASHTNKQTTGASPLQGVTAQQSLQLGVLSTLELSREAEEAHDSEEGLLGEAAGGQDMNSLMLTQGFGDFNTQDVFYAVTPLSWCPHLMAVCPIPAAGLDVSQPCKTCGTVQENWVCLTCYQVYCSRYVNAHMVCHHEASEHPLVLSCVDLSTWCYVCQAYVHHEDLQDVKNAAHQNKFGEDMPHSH
Put plainly: Inhibition of HDAC6 in mouse Neuro-2a cells transfected with pCAX FLAG APP and pRK5-EGFP-Tau P301L plasmids assessed as inhibition of Tau P301L mutant phosphorylation at Ser396 residue at 1 uM after 24 hrs by Western blot analysis. The experiment is classed as cell-based. Put shortly: (§1)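 SH-SY5Y or Neuro-2a cells cotransfected 24 h with pCAX APP695 and pRK5-EGFP-Tau P301L, then treated 24 h at 1 µM. 20 µg lysate protein immunoblotted for APP and phospho-tau Ser396/Ser404. Mean ± STD of three independent experiments; Student's t-test.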
On the technique in general: Immunoblotting shows a protein as a band on a membrane.

The species entered for experiment [3] is Homo sapiens. Kind of experiment: Selectivity index, ratio of IC50 for human HDAC8 to IC50 for human HDAC6.
The species named for experiment [4] is Homo sapiens. Kind of experiment: Selectivity index, ratio of IC50 for human HDAC2 to IC50 for human HDAC6.
The species entered for experiment [5] is Homo sapiens. Put plainly: Selectivity index, ratio of IC50 for human HDAC1 to IC50 for human HDAC6.
For experiment [6], the target named is T2, Protein deacetylase HDAC6 (Homo sapiens, UniProt Q9UBN7).
T2 sequence (Q9UBN7 whole entry): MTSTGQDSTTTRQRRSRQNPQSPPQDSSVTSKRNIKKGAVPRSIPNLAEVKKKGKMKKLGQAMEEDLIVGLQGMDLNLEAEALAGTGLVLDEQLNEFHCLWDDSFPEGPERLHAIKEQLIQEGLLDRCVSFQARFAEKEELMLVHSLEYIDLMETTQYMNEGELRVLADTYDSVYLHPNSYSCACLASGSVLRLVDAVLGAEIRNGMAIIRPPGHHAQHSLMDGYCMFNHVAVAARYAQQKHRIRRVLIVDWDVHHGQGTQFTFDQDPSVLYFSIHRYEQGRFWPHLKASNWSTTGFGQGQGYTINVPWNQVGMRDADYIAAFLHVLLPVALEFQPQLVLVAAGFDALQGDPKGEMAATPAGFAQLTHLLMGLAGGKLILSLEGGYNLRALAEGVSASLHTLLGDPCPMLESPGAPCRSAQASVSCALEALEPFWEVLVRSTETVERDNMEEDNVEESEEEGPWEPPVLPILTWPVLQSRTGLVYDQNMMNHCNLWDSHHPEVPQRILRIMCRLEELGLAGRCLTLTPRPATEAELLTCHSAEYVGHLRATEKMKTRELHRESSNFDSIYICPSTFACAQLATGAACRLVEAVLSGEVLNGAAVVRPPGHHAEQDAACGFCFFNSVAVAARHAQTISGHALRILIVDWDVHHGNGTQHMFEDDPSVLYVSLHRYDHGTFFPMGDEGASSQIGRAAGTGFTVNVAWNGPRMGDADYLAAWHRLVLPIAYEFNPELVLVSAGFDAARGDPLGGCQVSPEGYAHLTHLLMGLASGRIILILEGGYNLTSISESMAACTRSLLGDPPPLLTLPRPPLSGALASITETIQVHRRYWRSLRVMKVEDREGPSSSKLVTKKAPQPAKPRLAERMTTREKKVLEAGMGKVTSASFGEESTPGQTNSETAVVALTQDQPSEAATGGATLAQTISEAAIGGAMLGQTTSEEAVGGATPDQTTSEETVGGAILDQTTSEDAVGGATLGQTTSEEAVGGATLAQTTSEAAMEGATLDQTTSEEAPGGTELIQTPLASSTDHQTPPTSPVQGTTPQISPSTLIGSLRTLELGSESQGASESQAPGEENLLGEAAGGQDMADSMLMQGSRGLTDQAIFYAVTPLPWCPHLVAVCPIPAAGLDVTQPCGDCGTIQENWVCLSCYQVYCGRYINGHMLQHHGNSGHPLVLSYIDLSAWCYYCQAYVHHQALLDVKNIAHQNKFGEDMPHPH
Put plainly: Inhibition of human HDAC6 using RHKKAc peptide as substrate.

The target in another experiment is Histone deacetylase 3 (Homo sapiens, UniProt O15379).
In the next experiment the target is Histone deacetylase 2 (Homo sapiens, UniProt Q92769). Put plainly: Inhibition of human HDAC2 using RHKKAc peptide as substrate.
Experiment [7] is filed under the species Homo sapiens. Kind of experiment: Selectivity index, ratio of IC50 for human HDAC3 to IC50 for human HDAC6.
Experiment [8] has as its target T3, Protein deacetylase HDAC6 (Homo sapiens) (UniProt Q9UBN7).
T3 sequence (whole entry): T2 sequence (Q9UBN7 whole entry)
Kind of experiment: Inhibition of HDAC6 in human SH-SY5Y cells transfected with pCAX FLAG APP and pRK5-EGFP-Tau P301L plasmids assessed as inhibition of Tau P301L mutant phosphorylation at Ser396 residue at 1 uM after 24 hrs by Western blot analysis. It is filed as cell-based. Put shortly: as §1

pIC50: −log10 of the molar value. Active and inactive are the calls of the source. No cut-off for these calls is given here.

Histone deacetylase 2, sequence (Q92769 whole entry): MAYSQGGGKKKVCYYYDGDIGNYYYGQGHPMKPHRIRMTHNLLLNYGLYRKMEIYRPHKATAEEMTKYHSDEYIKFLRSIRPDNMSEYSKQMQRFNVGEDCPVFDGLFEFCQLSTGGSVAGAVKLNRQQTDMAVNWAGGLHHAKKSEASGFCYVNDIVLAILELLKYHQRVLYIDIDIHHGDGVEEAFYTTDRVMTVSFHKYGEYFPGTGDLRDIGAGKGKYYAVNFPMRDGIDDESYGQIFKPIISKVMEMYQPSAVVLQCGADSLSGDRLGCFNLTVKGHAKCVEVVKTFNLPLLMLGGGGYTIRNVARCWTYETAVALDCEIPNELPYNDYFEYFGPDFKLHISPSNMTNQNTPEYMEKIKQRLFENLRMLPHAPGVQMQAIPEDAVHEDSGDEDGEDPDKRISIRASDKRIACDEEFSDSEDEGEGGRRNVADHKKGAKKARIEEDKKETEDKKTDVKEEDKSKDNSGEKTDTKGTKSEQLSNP
Histone deacetylase 3, sequence (O15379 whole entry): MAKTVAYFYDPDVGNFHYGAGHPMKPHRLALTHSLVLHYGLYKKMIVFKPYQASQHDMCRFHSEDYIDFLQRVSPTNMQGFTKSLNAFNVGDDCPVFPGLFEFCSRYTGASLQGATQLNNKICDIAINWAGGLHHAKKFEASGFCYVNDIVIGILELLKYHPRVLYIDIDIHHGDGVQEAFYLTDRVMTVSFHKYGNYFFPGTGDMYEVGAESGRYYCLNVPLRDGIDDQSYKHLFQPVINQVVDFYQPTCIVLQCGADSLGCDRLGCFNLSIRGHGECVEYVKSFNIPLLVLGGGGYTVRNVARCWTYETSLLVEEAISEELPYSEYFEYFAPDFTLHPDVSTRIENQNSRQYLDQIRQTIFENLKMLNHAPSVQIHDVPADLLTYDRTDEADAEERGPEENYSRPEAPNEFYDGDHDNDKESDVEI

In general, pIC50 refers to −log10 of the IC50, conventionally taken in molar units. `COc1ccc(C(=O)c2ccc3c(ccn3Cc3ccc(C(=O)NO)cc3)c2)cc1`: the Ratio IC50 in the experiment listed under Homo sapiens [1] worked out at 15300; in the experiment listed under Homo sapiens [3], 165; in the experiment filed under Homo sapiens [4] it was 145; in the experiment listed under Homo sapiens [5], 559; in the experiment listed under Homo sapiens [7], 1060. The inhibition entry in [2] and in [8] was “Active” each time. Moreover, the pIC50 was 8.41 in experiment [6], 5.38 on Histone deacetylase 3 and 6.25 against Histone deacetylase 2.

As to `O=C(NO)c1ccc(Cn2ccc3cc(C(=O)c4ccc(Cl)cc4)ccc32)cc1`, the Ratio IC50 is above 14900 in the experiment filed under Homo sapiens [1]; 158 in the experiment filed under Homo sapiens [3]; 312 in the experiment filed under Homo sapiens [4]; 710 in the experiment listed under Homo sapiens [5]; 984 in the experiment filed under Homo sapiens [7]. Moreover, the inhibition entry in experiment [2] and in [8] was “Active” each time. For the same molecule, the pIC50 in experiment [6] is 8.17; on Histone deacetylase 3, 5.18; on Histone deacetylase 2 it was 5.68.

For the molecule `O=C(NO)c1ccc(Cn2ccc3cc(C(=O)c4ccc(F)cc4)ccc32)cc1`, the Ratio IC50 in the experiment filed under Homo sapiens [1] was above 10800; in the experiment listed under Homo sapiens [3], 134; in the experiment filed under Homo sapiens [4] it was 552; in the experiment listed under Homo sapiens [5] it was 357; in the experiment listed under Homo sapiens [7], 476. Besides, the inhibition entry in experiment [2] and in [8] was “Active” in each case. The negative-log IC50 (pIC50) is 8.03 in [6], 5.36 against Histone deacetylase 3 and 5.29 on Histone deacetylase 2.
